The source made the active and inactive calls. Cut-off read from the data, not from the text of the source, unless noted: active = inhibition above about 31%; inactive = the rest.
Legend:
[1] = reduced viability of SK-BR-3 breast cancer cells – cell-based, 24 h, human, pilot screen (AID 572;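 active = viability at or below 10% of carrier control in both of two separate runs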;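 note: compound exposure lasted between 18 and 24 h rather than exactly 24 h; 100% = carrier-treated control wells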); settings: SK-BR-3 viability, CellTiter-Glo luminescence, at 10 µM, stronger effect = lower value
[2] = MRP1 drug-resistance reversers in H69AR cells – cell-based, doxorubicin co-treatment, pilot screen (AID 601;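 active = viability loss from added drug above about 55%, and viability with drug at most 40%, in both replicates, limit read from the data, passing the limit was not always enough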); settings: CellTiter-Glo, 72 h, at 10 µM; for differential viability (reversal): stronger effect = higher value
[3] = yeast transport mutant growth inhibition pilot in 384-well plates, post-Golgi transport modulator project (AID 636); settings: absorbance 615 nm, about 18 h, stronger effect = higher value
[4] = growth suppression of yeast trafficking mutant, preliminary HTS, modulators of trafficking downstream of Golgi apparatus project, 1536-format plate, OD 615 nm (AID 637; in the data active = inhibition above about 30%); settings: yeast transport mutant growth, absorbance 615 nm, 18 h; stronger effect = higher value
[5] = HUVEC growth inhibition – cell-based, human, primary screen (AID 575;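 active = viability at or below 30% in both replicate assays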;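 note: 100% = median of untreated cell wells with 0.1% DMSO on each plate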); settings: HUVEC proliferation, CellTiter-Glo luminescence, 72 h; at 10 µM; stronger effect = lower value
Procedure, shortened: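 Timing: 72 h treatment at 37 °C; material: HUVEC primary cells; technique: CellTiter-Glo luminescence measuring cellular ATP; controls: vehicle and MePR control wells; measure: percent of median DMSO-control luminescence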

[6] = H69AR cell proliferation blockers – human, duplicate replicates, primary screen (AID 580;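 active = viability at or under a set limit in both replicates, limit being median viability minus 3 SD, cut at about 48% in these data, passing the limit was not always enough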;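 note: 100% = mean luminescence of untreated wells and 0% = no signal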); settings: H69AR lung tumor cells viability, ATP luminescence, 72 h; at 10 µM; stronger effect = lower value
[7] = H69AR cells + 2 uM doxorubicin, measured here: viability with 2 uM doxorubicin, stronger effect = lower value
[8] = H69AR cells, compound alone cytotoxicity

SMILES | viability [1] | differential viability (reversal) ([2]; H69AR cells + 2 uM doxorubicin) | viability [2, 7] [%] | viability [2, 8] [%] | inhibition [3] | inhibition [4] | viability [5] | viability [6]
CC(C)Cn1c2c(c(O)c(C(=O)Nc3ncccc3O)c1=O)CCCC2 | 91% (inactive) | -10.7% (inactive) | 63.1 | 52.4 | -2% (inactive) | -2.91% (inactive) | – | –
COC(=O)Nc1nc2ccc(Sc3ccccc3)cc2[nH]1 | 90% (inactive) | -13.4% (inactive) | 25.1 | 11.7 | 3.25% (inactive) | 25.2% (inactive) | – | –
O=C(CNCCC1=CCCCC1)Nc1ccccc1N1CCCCC1 | 102% (inactive) | -5.31% (inactive) | 66.9 | 61.6 | -1.08% (inactive) | 6.51% (inactive) | – | –
COc1cc(NC(=O)c2cc(-n3cnnc3)ccc2Cl)cc(OC)c1 | – | 19.9% (inactive) | 83.7 | 104 | 0% (inactive) | -1.11% (inactive) | 93.6% (inactive) | 104% (inactive)
O=C(COc1ccccc1Cl)N1CCCC1 | – | -0.435% (inactive) | 92.3 | 91.9 | 2.24% (inactive) | -4.6% (inactive) | 105% (inactive) | 91.9% (inactive)
CC(C)OC(=O)CSc1nnc(-c2ccc(O)cc2)n1Cc1ccccc1 | – | -4.22% (inactive) | 85 | 80.8 | -7.2% (inactive) | -2.22% (inactive) | 109% (inactive) | 80.8% (inactive)
O=C(O)C1CSC2c3ccccc3C(=O)N12 (stereo unspecified) | – | 15.4% (inactive) | 87.6 | 103 | -1.04% (inactive) | 3.81% (inactive) | 104% (inactive) | 103% (inactive)
CC(C)(C)OC(=O)N1CCN(c2ccc(NC(=O)c3cc4ccccc4oc3=O)cc2)CC1 | – | 8.14% (inactive) | 84.8 | 93 | -5.45% (inactive) | 1.59% (inactive) | 103% (inactive) | 93% (inactive)
O=C(CCCn1c(=O)c2sccc2n(CC(=O)NCc2ccco2)c1=O)NCc1ccco1 | – | 20% (inactive) | 80 | 100 | -2.86% (inactive) | 2.54% (inactive) | 90.4% (inactive) | 100% (inactive)
Cc1ccc(SCCC(=O)N(C)C)cc1 | – | 18.3% (inactive) | 84.6 | 103 | -2.89% (inactive) | 0% (inactive) | 105% (inactive) | 103% (inactive)
COc1ccc(S(=O)(=O)N2CCN(Cc3ccc(Cl)cc3)CC2)cc1 | – | 6.67% (inactive) | 90.3 | 97 | -0.4% (inactive) | -3.81% (inactive) | 90.7% (inactive) | 97% (inactive)
COc1cccc(-c2cc(C(=O)Nc3cc(C)n(Cc4ccc(Cl)cc4)n3)no2)c1 | 57.5% (inactive) | -6.4% (inactive) | 58.5 | 52.1 | -6.35% (inactive) | -7% (inactive) | – | –
O=C(Cc1ccc(S(=O)(=O)N2CCCC2)s1)Nc1nc2c(s1)CCCC2 | – | 1% (inactive) | 94.7 | 95.7 | -1.17% (inactive) | -6.83% (inactive) | 66.3% (inactive) | 95.7% (inactive)
Cc1ccc(NC(=O)c2ccco2)c(NC(=O)c2cccs2)c1 | – | -1.08% (inactive) | 89.9 | 88.8 | -3.73% (inactive) | 8.57% (inactive) | 92% (inactive) | 88.8% (inactive)
O=C(O)c1ccc(-n2nc(C(F)(F)F)c3c2-c2ccoc2CC3)cc1 | – | 9.15% (inactive) | 87.9 | 97 | 0.39% (inactive) | -1.43% (inactive) | 70.8% (inactive) | 97% (inactive)
CCC(=O)Oc1ccc(/C(CC)=C(\CC)c2ccc(OC(=O)CC)cc2)cc1 | 131% (inactive) | -40.5% (inactive) | 49.2 | 8.75 | -0.39% (inactive) | -4.67% (inactive) | – | –
COC(=O)c1ccccc1NC(=O)c1ccc(-c2ccccc2F)o1 | 89% (inactive) | 7.71% (inactive) | 53.2 | 60.9 | -8.36% (inactive) | -2.74% (inactive) | – | –
CN1CCN(CC#CCC(O)(c2ccccc2)C2CCCC2)CC1 (stereo unspecified) | – | 1.13% (inactive) | 90.5 | 91.7 | -6.4% (inactive) | -2.38% (inactive) | 102% (inactive) | 91.7% (inactive)
Cc1ccc(C)c(C(=O)CC2(O)C(=O)Nc3ccccc32)c1 (stereo unspecified) | – | 17.1% (inactive) | 88 | 105 | -3.6% (inactive) | -7.3% (inactive) | 109% (inactive) | 105% (inactive)
CCc1c(C(=O)NCCc2ccc(OC)c(OC)c2)[nH]c(C)c1C(C)=O | – | 4.88% (inactive) | 82.1 | 87 | -5.2% (inactive) | 3.97% (inactive) | 98.6% (inactive) | 87% (inactive)
CCCn1nc(CC(=O)O)c2ccccc2c1=O | – | 8.11% (inactive) | 94.7 | 103 | -6.27% (inactive) | -3.02% (inactive) | 98.2% (inactive) | 103% (inactive)
